Measurements of several laboratories.
Lines come from different studies, so protocols differ.

Compound | target or system | test | system | setting | quantity | value
Cc1ccc(Cn2cc(C(=O)NN)c(=O)c3cc(Oc4ccccc4)ccc32)cc1 |  | metabolic stability | male rat, liver microsomes | 1 µM | microsomal CLint | < 11.6 µL/min/mg
CN1CCN(c2cnc3c(cc(C(=O)NCc4ccc(Cl)cc4)c(=O)n3CC(=O)N3CC(C)(F)C3)n2)C1=O | B-95-8 | cell growth or viability, ATP luminescence |  | 5 days | CC50 | 4.61 µM
COc1ccc2c(C[Se][C@@H]3O[C@H](CO)[C@H](O)[C@H](O)[C@H]3O)cc(=O)oc2c1 | THP-1 | cell growth or viability, WST-1 |  | 24 h | CC50 | > 100 µM
COC(=O)COc1c(Cc2cc(C(C)(C)CC(C)(C)C)cc(-n3nc4ccccc4n3)c2OCC(=O)OC)cc(C(C)(C)CC(C)(C)C)cc1-n1nc2ccccc2n1 | MCF7 | cell growth or viability, MTT |  | 10 µM, 48 h | viability | 4.9%
Cn1nc2c(=O)n(C3CC3)ncc2c1[C@](O)(c1cnc(C(F)(F)F)c(Cl)c1)C(F)(F)F |  | metabolic stability | male Sprague-Dawley rat, hepatocytes | 0.5 µM, pH 7.4 | hepatocyte CLint | 0.9 µL/min/10⁶ cells
CC1(F)CN(C(=O)Cn2c(=O)c(C(=O)NCc3ccc(Cl)cc3)cc3nc(N4CCNC4=O)cnc32)C1 | B-95-8 | cell growth or viability, ATP luminescence |  | 5 days | CC50 | 3.59 µM
CN/C(=N/CCSCc1nc[nH]c1C)NC#N |  | metabolic stability | human, hepatocytes | 0.5 µM, pH 7.4 | hepatocyte CLint | 2.15 µL/min/10⁶ cells
CC(=O)OC[C@H]1O[C@@H]([Se]Cc2ccc3ccccc3n2)[C@H](OC(C)=O)[C@@H](OC(C)=O)[C@@H]1OC(C)=O | THP-1 | cell growth or viability, WST-1 |  | 24 h | CC50 | ~50 µM
